Reference: ChEMBL document CHEMBL3244156, “Analgesic and tranquilizing activity of 5,8-disubstituted 1-tetralone Mannich bases” (1977)

Columns and labels:
Canis familiaris = experiment: Analgesic activity in dog assessed as rippling of skin at 10 mg/kg, po after 2 hrs by radiant heat assay; assay type: functional, Canis lupus familiaris
Procedure, shortened: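 Dogs held in a harness with a shaved mid-back patch placed under a concealed radiant heat source. Endpoint is the latency from heat onset to skin "rippling". Baseline latency measured in each dog, then retested at 0.5 and 2 h after dosing. Result expressed as % of control.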

Mus musculus [1] = experiment: Analgesic activity in mouse at 100 mg/kg, ip after 2 hrs by hot plate assay; assay type: functional; conditions: route intraperitoneal
Procedure, shortened: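 Mice dropped into a glass cylinder on an aluminum plate held at 57 °C. Timed from foot contact to first hind-foot flick, with a 10-s limit. Observed 0.5 and 2 h after treatment. Value is % of mice failing to react within the limit. At least ten mice per dose.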

Mus musculus [2] = experiment: Analgesic activity in mouse assessed as tail-flick latency period at 100 mg/kg, ip after 2 hrs by tail flick test; assay type: functional; conditions: route intraperitoneal
Mus musculus [3] = experiment: Neuroleptic activity in ip dosed mouse assessed as inhibition of amphetamine-induced mortality; assay type: functional
Procedure, shortened: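 Aggregated mice in groups of ten given amphetamine. Value is an ED50 estimate for blocking lethality, bracketed between a dose where <5/10 died and a dose where >5/10 died.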

Rattus norvegicus [4] = experiment: Neuroleptic activity in ip dosed rat assessed as drug required for blocking discriminated jump-out avoidance behavior in after 1 hr; assay type: functional
Procedure, shortened: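 Rats trained in discriminated jump-out avoidance and tested 1 h after dosing. Value is an estimated ED50 for blocking avoidance.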

Rattus norvegicus [5] = experiment: Analgesic activity in rat assessed as median foot shock required to elicit flinch-jump at 32 mg/kg, ip after 2 hrs; assay type: functional; conditions: route intraperitoneal
Procedure, shortened: (§1)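 Series given just before and 0.5 and 2 h after ip dosing. Flinch, squeak and jump were scored. Value is the median shock (mA) that elicits a jump. At least five rats per dose.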

Rattus norvegicus [6] = experiment: Analgesic activity in rat assessed as median foot shock required to elicit flinch-jump at 10 mg/kg, ip after 2 hrs; assay type: functional; conditions: route intraperitoneal; procedure, shortened: as §1

SMILES | Activity (Canis familiaris) [%] | Activity (Mus musculus [1]) [%] | Activity (Mus musculus [2]) [%] | ED50 (Mus musculus [3]) [mg/kg] | ED50 (Rattus norvegicus [4]) [mg/kg] | Activity (Rattus norvegicus [5]) [mA] | Activity (Rattus norvegicus [6]) [mA]
COc1ccc(Cl)c2c1CCC(CN1CCOCC1)C2=O.O=C(O)/C=C\C(=O)O (stereo not drawn) | 140 | 0 | 20 | 32 | 0.32 | 2.2 | 
COc1cccc2c1CCC(CN1CCCC1)C2=O.Cl (stereo not drawn) |  | 0 | 0 |  |  | 0.8 | 
COc1ccc(OC)c2c1CCC(CN1CCCC1)C2=O.Cl (stereo not drawn) |  | 0 | 0 |  |  | 1.2 | 
COc1ccc(Cl)c2c1C(C)CC(CN1CCCCC1)C2=O.Cl (stereo not drawn) |  |  |  |  |  | 1.2 | 
CCOC(=O)N1CCN(CC2CCc3c(OC)ccc(Cl)c3C2=O)CC1.O=C(O)/C=C\C(=O)O (stereo not drawn) |  | 0 | 0 |  |  | 0.6 | 
CCOC1(c2ccccc2)CCN(CC2CCc3c(OC)ccc(Cl)c3C2=O)CC1.Cl (stereo not drawn) |  | 0 | 0 |  |  | 1.2 | 
COc1ccc(Cl)c2c1CC(CN(C)C)C2=O.Cl (stereo not drawn) |  | 20 | 30 |  |  | 0.6 | 
CCN(CC)CC1CCc2c(OC)ccc(Cl)c2C1=O.O=C(O)/C=C\C(=O)O (stereo not drawn) |  | 20 | 0 |  |  | 0.6 | 
COc1ccc(Cl)c2c1CCC(C(c1ccccc1)N1CCOCC1)C2=O.Cl (stereo not drawn) |  | 0 | 0 |  |  | 0.6 | 
CCc1c(C)[nH]c2c1C(=O)C(CN1CCOCC1)CC2 (stereo not drawn) [MOLINDONE] |  |  |  | 3.2 | 3.2 |  | 
COc1ccc(Cl)c2c1CCC(C(C)N1CCCCC1)C2=O.Cl (stereo not drawn) |  | 20 | 0 |  |  | 0.6 | 
COc1ccc(Cl)c2c1CC(CN1CCCC1)C2=O.Cl (stereo not drawn) |  | 0 | 0 |  |  | 0.6 | 
COc1ccc(OC)c2c1CCC(CN1CCOCC1)C2=O.Cl (stereo not drawn) |  | 10 | 0 |  |  | 0.6 | 
COc1ccc(C)c2c1CCC(CN(C)C)C2=O.Cl (stereo not drawn) |  |  |  |  |  | 0.6 | 
CN(C)CC1CCc2ccccc2C1=O.Cl (stereo not drawn) | 70 | 10 | 0 | 32 | > 10 | 1.2 | 
COc1cccc2c1CCC(CN1CCCCC1)C2=O.Cl (stereo not drawn) |  |  |  |  |  | 0.8 | 
COc1ccc(C)c2c1CCC(CN1CCCC1)C2=O.Cl (stereo not drawn) |  | 12.5 | 50 |  |  | 2.2 | 
COc1ccc(Cl)c2c1CCC(C(c1ccccc1)N1CCCCC1)C2=O.Cl (stereo not drawn) |  | 30 | 0 |  |  | 0.6 | 
COc1ccc(Cl)c2c1CCC(CN1CCCCC1)C2=O.Cl (stereo not drawn) | 110 | 0 | 0 | 10 | 32 | >2.2 | 2.2
COc1ccc(OC)c2c1CCC(CN(C)C)C2=O.Cl (stereo not drawn) |  | 10 | 0 |  |  | 0.6 | 
CNCC1CCc2c(OC)ccc(Cl)c2C1=O.Cl (stereo not drawn) |  | 10 | 0 |  |  | >2.2 | 1.2
COc1ccc(Cl)c2c1CC(CN1CCCCC1)C2=O.Cl (stereo not drawn) |  | 0 | 0 |  |  | 0.6 | 
Cl.O=C1c2ccccc2CCC1CN1CCCC1 (stereo not drawn) | 100 | 0 | 10 | 32 | > 10 | 1.2 | 
COc1cccc2c1CCC(CN(C)C)C2=O.Cl (stereo not drawn) |  | 0 | 0 |  |  | 1.2 | 

SMILES | Activity (Canis familiaris) [%] | Activity (Mus musculus [1]) [%] | Activity (Mus musculus [2]) [%] | ED50 (Mus musculus [3]) [mg/kg] | ED50 (Rattus norvegicus [4]) [mg/kg] | Activity (Rattus norvegicus [5]) [mA] | Activity (Rattus norvegicus [6]) [mA]
COc1ccc(Cl)c2c1CCC(CN1CCC(O)(c3ccccc3)CC1)C2=O.Cl (stereo not drawn) |  | 60 | 0 |  |  | >2.2 | 1.2
COc1ccc(Cl)c2c1CCC(CNC1CCCCC1)C2=O.Cl (stereo not drawn) |  |  | 0 |  |  | >2.2 | 1.2
CCOc1ccc(Cl)c2c1CCC(CN(C)C)C2=O.Cl (stereo not drawn) |  | 0 | 0 |  |  | 0.6 | 
COc1ccc(Cl)c2c1CC(CN1CCOCC1)C2=O.Cl (stereo not drawn) |  | 0 | 0 |  |  | 0.6 | 
COc1ccc(F)c2c1CCC(CN1CCCC1)C2=O.Cl (stereo not drawn) |  | 50 | 0 |  |  | 1.2 | 
COc1ccc(Cl)c2c1CCC(C)(CN1CCOCC1)C2=O.Cl (stereo not drawn) |  |  |  |  |  | 0.6 | 
COc1cccc2c1CCC(CN1CCOCC1)C2=O.Cl (stereo not drawn) |  |  |  |  |  | 0.6 | 
CN(C)CCCN1c2ccccc2Sc2ccc(Cl)cc21 [CHLORPROMAZINE] |  |  |  | 1 | 3.2 |  | 
CCOc1ccc(Cl)c2c1CCC(CN1CCCCC1)C2=O.Cl (stereo not drawn) |  | 33 | 33 |  |  | 0.6 | 
COc1ccc(Cl)c2c1CCC(C(C)N1CCOCC1)C2=O.Cl (stereo not drawn) |  | 0 | 0 |  |  | 0.6 | 
COc1ccc(Cl)c2c1CCC(CN(C)C)C2=O.Cl (stereo not drawn) | 130 | 0 | 10 | 32 | > 178 | 2.2 | 
COc1ccc(F)c2c1CCC(CN1CCOCC1)C2=O.Cl (stereo not drawn) |  | 30 | 10 |  |  | 1.2 | 
COc1ccc(OC)c2c1CCC(CN1CCCCC1)C2=O.Cl (stereo not drawn) |  | 0 | 22 |  |  | 2.2 | 
COc1ccc(C)c2c1CCC(CN1CCOCC1)C2=O.Cl (stereo not drawn) |  | 10 | 0 |  |  | 0.6 | 
COc1ccc(F)c2c1CCC(CN(C)C)C2=O.Cl (stereo not drawn) |  | 50 | 0 |  |  | 0.6 | 
CN1CCN(CC/C=C2/c3ccccc3Sc3ccc(S(=O)(=O)N(C)C)cc32)CC1 [THIOTHIXENE] |  |  |  | 0.32 | 3.2 |  | 
Cl.O=C1c2ccccc2CCC1CN1CCCCC1 (stereo not drawn) |  | 0 | 0 | > 100 | > 32 | 0.8 | 
COc1ccc(Cl)c2c1CCC(C)(CN1CCCCC1)C2=O.Cl (stereo not drawn) |  |  |  |  |  | 0.6 | 
COc1ccc(Cl)c2c1CCC(CN1CCC(c3ccccc3)CC1)C2=O.Cl (stereo not drawn) |  | 20 | 10 |  |  | >2.2 | 2.2
CCOc1ccc(Cl)c2c1CCC(CN1CCOCC1)C2=O.Cl (stereo not drawn) |  | 10 | 20 |  |  | 2.2 | 
CCOc1ccc(Cl)c2c1CCC(CN1CCCC1)C2=O.Cl (stereo not drawn) |  | 30 | 60 |  |  | 0.6 | 
Cl.O=C1c2ccccc2CCC1CN1CCOCC1 (stereo not drawn) | 90 | 10 | 20 | 32 | > 10 | 0.6 | 
COc1ccc(Cl)c2c1C(C)CC(CN1CCOCC1)C2=O.Cl (stereo not drawn) |  | 30 | 40 |  |  | 0.8 | 
COc1ccc(Cl)c2c1CCC(CN1CCCCCC1)C2=O.Cl (stereo not drawn) |  | 0 | 0 |  |  | 1.2 | 
